Assay [1] is described as follows: Potency relative to progesterone in reversing of [3H]- VBL accumulation in MDA-435/LCC6 (Pgp-negative) cells. It is filed as functional, Homo sapiens. In outline:
(§1)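 Test compound at five concentrations was added with DOX (4 μM) or [³H] VBL (5 nM) for 3 h, in triplicate. Cells were washed in ice-cold 0.15 M NaCl. DOX was measured fluorometrically after TCA extraction and VBL by scintillation, both normalized to cell number. Pgp-specific EC50 values were corrected for these effects.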

Assay [2] is described as follows: Growth inhibitory activity on MDA-435/LCC6 ([…]) human breast cancer cells. Type of assay: functional, cell-based. The note with it: Cancer cell lines. The essentials:
(§2)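 MDA435/LCC6 (Pgp-negative) and MDA435/LCC6^MDR1 (Pgp-positive) cells were plated 24 h, then exposed 5 days to test agents at a range of concentrations in growth medium. Cells were fixed and stained with 0.5% crystal violet in 25% methanol, and dye was eluted in 0.1 M sodium citrate/25% methanol and read at 540 nm. […] Mean ± SE, ≥3 experiments.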

Assay [3] can be described thus: Growth inhibitory activity on MDA-435/LCC6-MDRI ([…]) human breast cancer cells. The note with it: Cancer cell lines. Type of assay: functional, cell-based. In outline: as §2
The test system of assay [4] is Breast cancer cell line. As to the kind of experiment: Potency relative to progesterone in reducing the difference in reversal of DOX accumulation between MDA-435/LCC6 and MDA-435/LCC6-MDRI cells. Type of assay: functional, Homo sapiens. The essentials:
(§3)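 They were then given test compound at five concentrations plus DOX (4 μM) or [³H] VBL (5 nM) for 3 h, in triplicate, and washed with ice-cold 0.15 M NaCl. DOX was extracted in 20% TCA and read by fluorescence (ex 500/em 580 nm); VBL was counted by scintillation. Values were corrected for cell number. EC50 is the concentration halving the accumulation difference between the two lines, interpolated from dose-response curves. […] Mean ± SE, ≥3 experiments.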

Assay [5] relates to Breast cancer cell line. As to the kind of experiment: To estimate the extent of resistance conferred by Pgp, the ratio of IC50 in MDA-435/LCC6-MDR1 and MDA-435/LCC6 cells (relative resistance of Pgp-positive cells) was used. Type of assay: functional, Homo sapiens. In outline: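 Retrovirally MDR1-transduced MDA435/LCC6^MDR1 and parental MDA435/LCC6 cells, 24 h after plating, exposed 5 days to graded agent concentrations. Fixed/stained with 0.5% crystal violet in 25% methanol, dye extracted in 0.1 M sodium citrate/25% methanol, A540. IC50 = concentration halving cell density versus untreated, interpolated.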

Assay [6] concerns Breast cancer cell line. Put plainly: Concentration that reduces difference in reversal of [3H]VBL accumulation between MDA-435/LCC6 and MDA-435/LCC6-MDRI cells by 50%. It is filed as functional, cell-based. To be noted: Homo sapiens. The essentials: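 They were then given test compound at five concentrations plus DOX (4 μM) or [³H] VBL (5 nM) for 3 h, in triplicate, and washed with ice-cold 0.15 M NaCl. Values were corrected for cell number. EC50 is the concentration halving the accumulation difference between the two lines, interpolated from dose-response curves. Mean ± SE, ≥3 experiments.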

In assay [7] the test system is Breast cancer cell line. Put plainly: Potency relative to progesterone in reducing the difference in reversing of [3H]VBL accumulation between MDA-435/LCC6 and MDA-435/LCC6-MDRI cells. Type of assay: functional, Homo sapiens. In outline: as §3
For assay [8], the system named is Breast cancer cell line. Put plainly: Ratio of effect of compound on VBL accumulation (antiPgp activity) to its intrinsic cellular toxicity;. It is filed as functional, Homo sapiens.
Assay [9] concerns Breast cancer cell line. Put plainly: Concentration that reduces the difference in reversal of DOX accumulation between MDA-435/LCC6 and MDA-435/LCC6-MDRI cells by 50%. It is filed as functional, cell-based. The note with it: Homo sapiens. The essentials: as §3
Assay [10] can be described thus: Effect on reversal of DOX accumulation in MDA-435/LCC6 (Pgp-negative) cells. It is filed as functional. To be noted: Homo sapiens. The essentials: as §1
The test system of assay [11] is Breast cancer cell line. Put plainly: Ratio of effect of compound on DOX accumulation (antiPgp activity) to its intrinsic cellular toxicity;. Type of assay: functional, Homo sapiens. The essentials: (§4)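 Ratio IC50/EC50 of crystal violet cytotoxicity (5-day exposure) IC50 to the EC50 for DOX or [³H] VBL accumulation (3 h, 4 μM DOX or 5 nM VBL) in MDA435/LCC6 and MDA435/LCC6^MDR1 cells. Where no IC50 was reached, the highest non-toxic concentration tested, limited by solubility, was used.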

A short description of assay [12]: Potency relative to progesterone in reversing of DOX accumulation in MDA-435/LCC6 (Pgp-negative) cells. It is filed as functional, Homo sapiens. In outline: as §1
The nature of assay [13]: Effect on reversal of [3H]- VBL accumulation in MDA-435/LCC6 (Pgp-negative) cells. To be noted: Homo sapiens. It is filed as functional. In outline: as §1
For assay [14], the target named is ATP-dependent translocase ABCB1 (Homo sapiens, UniProt P08183). Put plainly: TP_TRANSPORTER: reversal of Vinblastine accumulation (Vinblastine: 0.005 uM) in MDA435/LCC6 MDR1 cells. It is filed as functional, cell-based, MDA-MB-435/LCC6 MDR1. The essentials: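 VBL (5 nM) with test compound at five concentrations, in triplicate. Cells were rinsed with ice-cold 0.15 M NaCl and PBS, dried, trypsinized, and counted by scintillation; accumulation was corrected for cell number.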
Sequence of ATP-dependent translocase ABCB1 (P08183 whole entry): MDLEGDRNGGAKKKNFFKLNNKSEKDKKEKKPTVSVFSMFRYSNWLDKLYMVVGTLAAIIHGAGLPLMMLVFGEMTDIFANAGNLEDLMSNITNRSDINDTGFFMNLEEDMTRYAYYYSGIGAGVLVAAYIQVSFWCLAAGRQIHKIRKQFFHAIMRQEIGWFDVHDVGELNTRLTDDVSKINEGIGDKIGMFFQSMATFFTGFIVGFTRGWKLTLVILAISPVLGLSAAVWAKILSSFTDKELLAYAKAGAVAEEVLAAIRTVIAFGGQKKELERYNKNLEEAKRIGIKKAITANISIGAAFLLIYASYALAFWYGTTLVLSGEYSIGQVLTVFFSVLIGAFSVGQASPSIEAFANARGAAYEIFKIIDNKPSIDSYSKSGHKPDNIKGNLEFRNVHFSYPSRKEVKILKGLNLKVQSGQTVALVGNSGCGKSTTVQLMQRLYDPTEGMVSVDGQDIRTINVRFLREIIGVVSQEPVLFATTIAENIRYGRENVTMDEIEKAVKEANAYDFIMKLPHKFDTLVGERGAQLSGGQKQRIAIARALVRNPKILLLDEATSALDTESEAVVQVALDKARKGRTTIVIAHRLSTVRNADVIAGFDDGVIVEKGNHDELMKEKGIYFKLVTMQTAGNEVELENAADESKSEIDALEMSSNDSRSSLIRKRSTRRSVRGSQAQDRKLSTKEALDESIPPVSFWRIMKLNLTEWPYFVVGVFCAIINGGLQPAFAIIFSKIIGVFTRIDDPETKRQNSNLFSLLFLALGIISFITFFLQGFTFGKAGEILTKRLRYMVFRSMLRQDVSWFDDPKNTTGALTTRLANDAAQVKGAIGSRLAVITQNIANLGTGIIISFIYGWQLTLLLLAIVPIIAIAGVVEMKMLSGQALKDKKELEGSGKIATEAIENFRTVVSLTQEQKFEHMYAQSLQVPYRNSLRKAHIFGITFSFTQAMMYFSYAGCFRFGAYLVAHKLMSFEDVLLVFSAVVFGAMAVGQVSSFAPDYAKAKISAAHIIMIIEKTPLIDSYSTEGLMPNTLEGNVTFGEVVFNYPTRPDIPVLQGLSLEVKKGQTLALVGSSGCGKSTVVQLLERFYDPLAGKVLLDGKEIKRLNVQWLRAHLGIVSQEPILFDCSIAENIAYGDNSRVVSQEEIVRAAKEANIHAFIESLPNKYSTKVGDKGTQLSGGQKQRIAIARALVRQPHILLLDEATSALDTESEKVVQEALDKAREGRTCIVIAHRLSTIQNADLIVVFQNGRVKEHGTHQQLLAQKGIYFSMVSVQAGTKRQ

Assay [15] concerns Breast cancer cell line. Put plainly: Ratio of effect of compound on DOX accumulation (antiPgp activity) to its intrinsic cellular toxicity. It is filed as functional, Homo sapiens. In outline: as §4
For assay [16], the system named is Breast cancer cell line. As to the kind of experiment: Ratio of effect of compound on VBL accumulation (antiPgp activity) to its intrinsic cellular toxicity. It is filed as functional, Homo sapiens. The essentials:
as §4

A short description of assay [17]: Growth inhibitory activity on MDA-435/LCC6-MDRI ([…]) human breast cancer cells. Type of assay: functional, cell-based. The note with it: Cancer cell lines. In outline: (§5)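 Cells exposed 24 h after plating to test agents at several concentrations for 5 days. Crystal violet (0.5% in 25% methanol) fix/stain, dye extracted in 0.1 M sodium citrate/25% methanol, absorbance at 540 nm as percent of untreated controls.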

Assay [18] is described as follows: Growth inhibitory activity on MDA-435/LCC6 ([…]) human breast cancer cells. Type of assay: functional, cell-based. To be noted: Cancer cell lines. The essentials:
as §5

Assay [19] concerns Breast cancer cell line. Put plainly: Concentration that reduces the difference in reversal of DOX accumulation between MDA-435/LCC6 and MDA-435/LCC6-MDRI cells by 50%. It is filed as functional, cell-based. To be noted: Homo sapiens. In outline:
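Ice-cold NaCl wash, overnight 20% TCA extraction at 4 °C in dark, fluorescence ex 500/em 580 nm against DOX standard curve, normalized to cell number.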

Assay [20] is described as follows: Potency relative to progesterone in reversing of DOX accumulation in MDA-435/LCC6 (Pgp-negative)cells; Not determined. It is filed as functional, Homo sapiens.

pEC50, pIC50: −log10 of the molar value.

Turning to `CC(=O)C1CCC2C3C(CC[C@]12C)[C@@]1(C)CCC(=O)C=C1C[C@H]3Sc1ccc(NC(=O)NCCCl)cc1` (stereo partly drawn), the Relative potency in assay [1] was determined as 23.5; in the assay on Breast cancer cell line [4] it was 40.5; with Breast cancer cell line [7] it was 22.5; in assay [12] it was 60.2. For the same compound, the pIC50 in assay [2] is 5.49; in assay [3], 5.14. The Relative resistance with Breast cancer cell line [5] is listed as 2.2. In addition, the negative logarithm of the EC50 (pEC50) in the assay with Breast cancer cell line [6] was 6.10; in the assay on Breast cancer cell line [9] it was 6.22; in assay [10], 6.15; in assay [13], 6.05. For the same compound, the figures for the Ratio in the assay on Breast cancer cell line [8] and in the assay with Breast cancer cell line [11] were 3.6 and 3.2, respectively.
As to `CC(=O)C1CC[C@H]2[C@@H]3[C@H](Sc4ccc(NC(=O)N[C@H](C)c5ccccc5)cc4)CC4=CC(=O)CC[C@]4(C)[C@H]3CC[C@]12C` (stereo partly drawn), the pEC50 in assay [14] is 6.15.
`C/C=C/C[C@@H](C)[C@@H](O)[C@H]1C(=O)N[C@@H](CC)C(=O)N(C)CC(=O)N(C)[C@@H](CC(C)C)C(=O)N[C@@H](C(C)C)C(=O)N(C)[C@@H](CC(C)C)C(=O)N[C@@H](C)C(=O)N[C@H](C)C(=O)N(C)[C@@H](CC(C)C)C(=O)N(C)[C@@H](CC(C)C)C(=O)N(C)[C@@H](C(C)C)C(=O)N1C` [CYCLOSPORINE]: the negative-log EC50 (pEC50) with Breast cancer cell line [9] is 6.30.
As to `CC(=O)[C@H]1CCC2C3C(CC[C@@]21C)[C@@]1(C)CCC(=O)C=C1C[C@H]3Sc1ccc(NC(=O)NS(=O)(=O)c2ccc(C)cc2)cc1` (stereo partly drawn), the Relative potency in assay [1] was determined as 0.6; with Breast cancer cell line [4], 1.5; in the assay on Breast cancer cell line [7], 0.5; in assay [12] it was 1.1. The negative logarithm of the IC50 (pIC50) in assay [2] is 4.66; in assay [3], 4.42. Moreover, the Relative resistance with Breast cancer cell line [5] was 1.7. Moreover, the negative-log EC50 (pEC50) is 4.46 in the assay on Breast cancer cell line [6], 4.83 in the assay with Breast cancer cell line [9], 4.43 in assay [10] and 4.48 in assay [13]. Further, the results for the Ratio in the assay with Breast cancer cell line [8] and with Breast cancer cell line [11] were 0.7 and 0.6, respectively.
`CC(=O)[C@H]1CCC2C3C(CC[C@@]21C)[C@@]1(C)CCC(=O)C=C1C[C@H]3Sc1ccc(NC(=O)N[C@H](C)c2ccccc2)cc1` (stereo partly drawn): the Ratio is listed as over 22.2 in the assay on Breast cancer cell line [15] and over 28.6 in the assay with Breast cancer cell line [16]. In addition, the Relative potency in assay [1] is reported as 28.2; in the assay on Breast cancer cell line [4], 37.2; with Breast cancer cell line [7], 24.5; in assay [12], 44.8. For the same compound, the pIC50 in [17] and in assay [18] was under 4.70 throughout. The pEC50 was 6.10 with Breast cancer cell line [6], 6.22 in the assay on Breast cancer cell line [9], 6.05 in assay [10] and 6.15 in assay [13].
As for `COc1ccc(CCN(C)CCCC(C#N)(c2ccc(OC)c(OC)c2)C(C)C)cc1OC` (stereo not drawn), the pIC50 in assay [2] was 4.18; in [3] it was 4.20. The pEC50 with Breast cancer cell line [6] is 5.92; in the assay on Breast cancer cell line [9], 5.62; in [10] it was 5.39.
Regarding `CC(=O)[C@H]1CC[C@H]2[C@@H]3CCC4=CC(=O)CC[C@]4(C)[C@H]3CC[C@]12C` [PROGESTERONE], the negative logarithm of the IC50 (pIC50) is 4.56 in assay [2] and 4.44 in assay [3]. Besides, the negative logarithm of the EC50 (pEC50) is 4.73 with Breast cancer cell line [6], 4.37 in assay [10], 4.68 in assay [13] and 4.65 in the assay with Breast cancer cell line [19].
For `CCNC(=O)Nc1ccc(S[C@@H]2CC3=CC(=O)CC[C@]3(C)C3CC[C@]4(C)C(C(C)=O)CCC4C32)cc1` (stereo partly drawn), the Relative potency in assay [1] worked out at 14; in the assay on Breast cancer cell line [4] it was 31.3; in assay [20] it was 42.7; with Breast cancer cell line [7], 14.2. The Ratio with Breast cancer cell line [16] was over 13.3; in the assay with Breast cancer cell line [11], over 20. The negative logarithm of the IC50 (pIC50) in [17] and in assay [18] was under 4.70 in each case. Moreover, the pEC50 in the assay on Breast cancer cell line [6] was 5.89; with Breast cancer cell line [9] it was 6.15; in assay [10], 6.00; in [13], 5.82.

A word on the pIC50: it is −log10 of the IC50, conventionally taken in molar units. Broadly, the pEC50 is −log10 of the EC50, conventionally taken in molar units.

These data come from ChEMBL document CHEMBL1135805 (J Med Chem, 2002).
